Results as given in ChEMBL document CHEMBL1649230, “Aryl rhodanines specifically inhibit staphylococcal and enterococcal biofilm formation” (Antimicrob Agents Chemother, 2009).
Calls of active or inactive are those of the source. The rule behind the calls is not given here.

Experiments:
[1] = test system: Enterococcus faecalis; test: Antimicrobial activity against Enterococcus faecalis ATCC 51299 on medical grade silicone disk assessed as inhibition of bacterial biofilm after 18 hrs by broth microdilution method; assay type: functional
[2] = test system: Staphylococcus aureus; test: Antimicrobial activity against community acquired methicillin-resistant Staphylococcus aureus isolate 27687 assessed as inhibition of bacterial biofilm after 18 hrs by broth microdilution method; assay type: functional
In short: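 Biofilm MBIC on tissue culture-treated polystyrene 96-well plates. Twofold dilutions, 0.2 to 100 μM final, with 2% DMSO final. Inoculum was an overnight culture diluted 1:100 (~5 × 10^6 cells/well) in 0.5× TSB plus 1% glucose, grown 18 h at 37°C. Wells washed, heat-fixed 60°C 60 min, stained with 0.06% crystal violet, OD600 read. MBIC is the lowest concentration giving ≥80% inhibition versus untreated; geometric mean of ≥3 experiments.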

[3] = test system: Staphylococcus epidermidis; test: Antimicrobial activity against Staphylococcus epidermidis ATCC 35984 on medical grade silicone disk assessed as inhibition of bacterial biofilm after 18 hrs by broth microdilution method; assay type: functional
In short: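 Medical-grade silicone disks glued to 24-well plate bottoms. Compound added to a 1:100 overnight-culture inoculum (0.5× TSB, 1% glucose) at 2% DMSO final; ≥3 wells each, ~18 h at 37°C. Washed with water, heat-fixed 60°C 60 min, stained with 0.06% crystal violet, eluted with 30% acetic acid, OD600 read. Repeated ≥3 times.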

[4] = test system: Staphylococcus aureus; test: Antimicrobial activity against Staphylococcus aureus ATCC 35556 assessed as inhibition of bacterial biofilm formation at 4 times MBIC measured after 6 hrs; assay type: functional, organism-based

Row | Structure (SMILES) | MBIC90 [1] [µM] | MBIC [2] [µM] | MBIC90 [3] [µM] | inhibition [4]
1 | C=CCOc1cc(/C=C2\SC(=S)N(c3ccc(F)cc3)C2=O)ccc1O | 100 | 50 | – | –
2 | CCOc1cc(/C=C2\SC(=S)N(c3ccc(F)cc3)C2=O)ccc1O | – | – | 42 | Active
